Activity calls are given as the source filed them. The rule behind the calls is not given here.

The results in this text go back to ChEMBL document CHEMBL4052675, “Synthesis, biological evaluation and molecular modeling of imidazo[1,2-a]pyridine derivatives as potent antitubulin agents” (Bioorg Med Chem, 2017).

For experiment [1], the species on record is Homo sapiens. In words: Inhibition of colchicine binding to tubulin (unknown origin) up to 15 uM pretreated for 1 hr followed by colchicine addition by spectrofluorometric method. A digest of the protocol:
(§1)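 Tubulin preincubated 1 h at 37 °C with test agent (0, 1.6, 5, 15 μM), then colchicine added to a final 5 μM. Fluorescence read at excitation 365 nm and emission 435 nm, with buffer blank subtracted. Value is F/F0 × 100%, where F0 is fluorescence of the colchicine–tubulin complex without competitor.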

The next experiment has as its system SMMC-7721. In words: Cytotoxicity against human SMMC7721 cells after 72 hrs by MTT assay. The format is functional, cell-based. The settings on record: SMMC-7721, 72 h. The essentials:
(§2)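 Cells grown in MEM with 10% FBS; about 4×10^3 cells per well, preincubated 24 h at 37 °C in 5% CO₂, then exposed to compounds for 72 h. MTT at a […] added for 4 h at 37 °C. Formazan dissolved in DMSO; absorbance read at 492 nm against 630 nm reference. Three runs per line; IC50 reported as mean ± SD.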

Experiment [2] deals with HT-29. In words: Cytotoxicity against human HT-29 cells after 72 hrs by MTT assay. Format: functional, cell-based. The following applies: HT-29, 72 h. The essentials:
as §2

Another experiment deals with MKN-45. In words: Cytotoxicity against human MKN45 cells after 72 hrs by MTT assay. Format: functional, cell-based. The settings on record: MKN-45, 72 h. A digest of the protocol: as §2
The subject of experiment [3] is HT-29. Put plainly: Potency index, ratio of CA-4 IC50 to test compound IC50 for human HT-29 cells. The format is functional.
A further experiment concerns A549. In words: Cytotoxicity against human A549 cells after 72 hrs by MTT assay. The format is functional, cell-based. The following applies: A549, 72 h. The essentials: as §2
For experiment [4], the species on record is Homo sapiens. Put plainly: Inhibition of tubulin polymerization in human HT-29 cells assessed as microtubule disruption by measuring scattered short microtubule fragment in cytoplasm at 88 nM after 24 hrs by DAPI staining based immunofluorescence microscopic analysis. Format: cell-based. The essentials:
(§3)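 HT-29 seeded at 1×10^4 per well, grown 24 h, then treated 24 h; controls received medium. Fixed in 4% formaldehyde/PBS (30 min, −20 °C), permeabilized with 0.2% Triton X-100, and blocked with 5% BSA. Stained with anti-α-tubulin (1:100, overnight, 4 °C), then FITC anti-mouse secondary (1:100, 2 h, 37 °C). DAPI counterstain; imaged by fluorescence microscopy.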

The species named for experiment [5] is Homo sapiens. In words: Inhibition of colchicine binding to tubulin (unknown origin) pretreated for 1 hr followed by colchicine addition by spectrofluorometric method. A digest of the protocol: as §1
The next experiment deals with NCI-H460. Put plainly: Cytotoxicity against human NCI-H460 cells after 72 hrs by MTT assay. Format: functional, cell-based. The settings on record: NCI-H460, 72 h. A digest of the protocol: as §2
Experiment [6] is filed under the species Homo sapiens. In words: Inhibition of tubulin polymerization in human HT-29 cells assessed as abnormal microtubule network formation at 88 nM after 24 hrs by DAPI staining based immunofluorescence microscopic analysis. The format is cell-based. A digest of the protocol:
as §3

The subject of experiment [7] is HT-29. In words: Potency index, ratio of crolibulin IC50 to test compound IC50 for human HT-29 cells. The format is functional.
The species entered for experiment [8] is Homo sapiens. Put plainly: Inhibition of tubulin polymerization in human HT-29 cells assessed as microtubule disruption by measuring scattered short microtubule fragment in cytoplasm at 20 nM after 24 hrs by DAPI staining based immunofluorescence microscopic analysis. Format: cell-based. A digest of the protocol:
as §3

The species named for experiment [9] is Homo sapiens. Put plainly: Inhibition of tubulin polymerization in human HT-29 cells assessed as abnormal microtubule network formation at 20 nM after 24 hrs by DAPI staining based immunofluorescence microscopic analysis. Format: cell-based. A digest of the protocol:
as §3

For the molecule `CC(=O)O[C@H]1C(=O)[C@@]2(C)[C@H]([C@H](OC(=O)c3ccccc3)[C@]3(O)C[C@H](OC(=O)[C@H](O)[C@@H](NC(=O)c4ccccc4)c4ccccc4)C(C)=C1C3(C)C)[C@]1(OC(C)=O)CO[C@@H]1C[C@@H]2O`, the inhibition result in the experiment listed under Homo sapiens [1] was “inactive”.
In the case of `N#Cc1c(-c2ccc(F)cc2F)cc(-c2c[nH]c3ccccc23)n2cc(CNC3CCCCC3)nc12`, the IC50 with SMMC-7721 came out at 5600 nM; in the experiment on HT-29 [2] it was 10 nM; in the experiment on MKN-45, 2400 nM; in the experiment with A549 it was 540 nM; with NCI-H460 it was 40 nM. For the same molecule, the “Ratio IC50” value with HT-29 [3] came to 5; with HT-29 [7], 52. The inhibition result in the experiment listed under Homo sapiens [4] and in the experiment filed under Homo sapiens [6] was “Active” throughout. Besides, the inhibition result in the experiment filed under Homo sapiens [5] was “Dose-dependent effect”.
For the molecule `COc1ccc(-c2cc(-c3ccc(F)cc3F)n3c(CN4CCCC4)cnc3c2C#N)c(OC)c1OC`, the IC50 in the experiment with SMMC-7721 is 2380 nM; in the experiment with HT-29 [2], 1340 nM; with MKN-45, 7260 nM; in the experiment with A549, 800 nM; in the experiment on NCI-H460, 60 nM.
The corresponding values for `COc1cc(-c2cc(-c3ccc(F)cc3F)n3c(CN4CCCC4)cnc3c2C#N)cc(OC)c1OC` are 2930 nM, 700 nM, 11600 nM, 1200 nM and 130 nM.
In the case of `CCNCc1cnc2c(C#N)c(-c3ccc(OC)c(OC)c3OC)cc(-c3ccc(F)cc3F)n12`, the IC50 came to 1320 nM with SMMC-7721; 90 nM in the experiment on HT-29 [2]; 3520 nM with MKN-45; 170 nM in the experiment with A549; 30 nM with NCI-H460.
The like results for `CCN(CC)Cc1cnc2c(C#N)c(-c3cc(OC)c(OC)c(OC)c3)cc(-c3ccc(F)cc3F)n12` were, in that order, more than 100000 nM, 3510 nM, 40600 nM, more than 100000 nM and 760 nM.
With `COc1ccc(/C=C\c2cc(OC)c(OC)c(OC)c2)cc1O` [COMBRETASTATIN A4], the inhibition entry in the experiment filed under Homo sapiens [8], in the experiment filed under Homo sapiens [1] and in the experiment filed under Homo sapiens [9] was “Active” throughout. Further, the IC50 amounted to 1920 nM in the experiment on SMMC-7721; 50 nM in the experiment with HT-29 [2]; 110 nM with MKN-45; 430 nM with A549; 80 nM with NCI-H460.
